In ChEMBL document CHEMBL4406907, “Exploration of zinc-binding groups for the design of inhibitors for the oxytocinase subfamily of M1 aminopeptidases” (Bioorg Med Chem, 2019):

Experiments:
[1] = target: T1, Endoplasmic reticulum aminopeptidase 1 (Homo sapiens, UniProt Q9NZ08); assay: Inhibition of human recombinant ERAP1 expressed in baculovirus infected Sf9 cells using omniMMP fluorogenic substrate incubated for 5 to 10 mins by fluorescence spectrophotometry analysis
[2] = target: T2, Endoplasmic reticulum aminopeptidase 2 (Homo sapiens, UniProt Q6P179); assay: Competitive inhibition of human recombinant ERAP2 expressed in baculovirus infected sf9 cells using R-AMC as substrate incubated for 5 to 10 mins by Michaelis-Menten analysis
T2 sequence (Q6P179 whole entry): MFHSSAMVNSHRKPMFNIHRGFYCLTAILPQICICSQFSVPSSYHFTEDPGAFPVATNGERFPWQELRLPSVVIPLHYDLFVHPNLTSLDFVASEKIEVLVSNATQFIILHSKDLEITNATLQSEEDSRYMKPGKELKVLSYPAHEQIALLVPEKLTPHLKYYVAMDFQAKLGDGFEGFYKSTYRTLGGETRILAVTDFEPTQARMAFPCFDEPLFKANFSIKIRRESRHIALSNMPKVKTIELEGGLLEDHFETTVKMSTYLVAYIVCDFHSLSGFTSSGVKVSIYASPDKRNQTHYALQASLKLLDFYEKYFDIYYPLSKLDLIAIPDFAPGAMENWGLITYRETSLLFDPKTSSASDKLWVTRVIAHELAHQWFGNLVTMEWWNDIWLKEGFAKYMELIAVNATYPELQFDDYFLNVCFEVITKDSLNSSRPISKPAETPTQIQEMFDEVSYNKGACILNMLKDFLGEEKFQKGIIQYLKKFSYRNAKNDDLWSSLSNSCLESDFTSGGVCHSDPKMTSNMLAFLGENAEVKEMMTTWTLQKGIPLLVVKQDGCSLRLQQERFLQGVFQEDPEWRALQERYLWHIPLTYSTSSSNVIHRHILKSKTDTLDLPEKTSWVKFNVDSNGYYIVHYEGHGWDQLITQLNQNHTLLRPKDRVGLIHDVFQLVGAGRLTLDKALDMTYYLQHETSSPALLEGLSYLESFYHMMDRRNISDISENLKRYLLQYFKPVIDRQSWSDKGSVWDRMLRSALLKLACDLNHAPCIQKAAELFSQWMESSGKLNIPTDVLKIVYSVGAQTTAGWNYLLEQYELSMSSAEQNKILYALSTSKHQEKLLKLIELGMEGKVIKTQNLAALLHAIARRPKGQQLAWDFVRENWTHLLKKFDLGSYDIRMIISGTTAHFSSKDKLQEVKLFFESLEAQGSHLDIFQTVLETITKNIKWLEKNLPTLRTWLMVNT

[3] = target: T1, Endoplasmic reticulum aminopeptidase 1; assay: Competitive inhibition of human recombinant ERAP1 expressed in baculovirus infected sf9 cells using L-AMC as substrate incubated for 5 to 10 mins by Michaelis-Menten analysis
Outline: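 ERAP1 (recombinant, as described previously) at 10 nM with L-AMC as substrate. Michaelis-Menten analysis as previously described. Ki for competitive inhibition derived using a KM for L-AMC of 546 μM.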

[4] = target: T2, Endoplasmic reticulum aminopeptidase 2; assay: Inhibition of human recombinant ERAP2 expressed in baculovirus infected Sf9 cells using omniMMP fluorogenic substrate incubated for 5 to 10 mins by fluorescence spectrophotometry analysis
[5] = tested on: Insulin-regulated aminopeptidase (Homo sapiens); assay: Inhibition of human recombinant IRAP expressed in baculovirus infected Sf9 cells using omniMMP fluorogenic substrate incubated for 5 to 10 mins by fluorescence spectrophotometry analysis

T1 sequence (Q9NZ08 whole entry): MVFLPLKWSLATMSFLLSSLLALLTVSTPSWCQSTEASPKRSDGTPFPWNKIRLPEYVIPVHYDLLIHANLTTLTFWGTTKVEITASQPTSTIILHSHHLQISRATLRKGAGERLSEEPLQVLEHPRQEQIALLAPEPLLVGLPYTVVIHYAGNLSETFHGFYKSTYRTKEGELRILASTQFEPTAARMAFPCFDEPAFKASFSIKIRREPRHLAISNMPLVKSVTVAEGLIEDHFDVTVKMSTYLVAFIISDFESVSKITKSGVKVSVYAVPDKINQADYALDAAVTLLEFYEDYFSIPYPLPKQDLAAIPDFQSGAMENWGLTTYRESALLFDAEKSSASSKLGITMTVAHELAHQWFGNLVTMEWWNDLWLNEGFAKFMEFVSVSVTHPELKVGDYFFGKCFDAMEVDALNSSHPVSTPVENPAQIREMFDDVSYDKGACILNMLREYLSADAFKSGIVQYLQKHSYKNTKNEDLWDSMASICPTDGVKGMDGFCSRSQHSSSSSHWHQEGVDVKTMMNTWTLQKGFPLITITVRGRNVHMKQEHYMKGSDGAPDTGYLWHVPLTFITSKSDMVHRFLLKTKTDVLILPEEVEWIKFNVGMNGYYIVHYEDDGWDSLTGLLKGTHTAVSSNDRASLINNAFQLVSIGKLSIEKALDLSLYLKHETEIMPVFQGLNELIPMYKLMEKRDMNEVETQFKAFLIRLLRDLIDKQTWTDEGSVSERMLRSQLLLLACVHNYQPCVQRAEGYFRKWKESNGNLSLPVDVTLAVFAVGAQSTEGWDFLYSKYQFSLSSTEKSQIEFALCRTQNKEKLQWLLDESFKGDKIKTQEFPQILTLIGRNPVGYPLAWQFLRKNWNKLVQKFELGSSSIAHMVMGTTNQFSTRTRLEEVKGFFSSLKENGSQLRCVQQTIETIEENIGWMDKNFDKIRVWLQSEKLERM

SMILES	IC50 [1] [µM]	Ki [2] [µM]	Ki [3] [µM]	IC50 [4] [µM]	inhibition [5]
CC(C)[C@H](NC(=O)Cn1cccc(O)c1=O)C(=O)OCc1ccccc1	48.5	4.9	44	8.9	
CCCC[C@H](N)C(=O)Nc1cccc(C(=O)N[C@@H](Cc2c[nH]c3ccccc23)C(=O)OCc2ccccc2)c1	> 100			> 10	
O=C(Cn1cccc(O)c1=O)NCCc1c[nH]c2ccccc12		17.7		31.3	
CCCC[C@H](N)C(=O)Nc1cc(C(=O)N[C@@H](Cc2c[nH]c3ccccc23)C(=O)OCc2ccccc2)ccn1	> 10			> 10	
CCCC[C@H](N)C(=O)NNc1ccc(C(=O)N[C@@H](Cc2c[nH]c3ccccc23)C(=O)OCc2ccccc2)cc1	11.9	1.2	10.9	2.2	Dose-dependent effect

Second part, the compound after the results:

IC50 [1] [µM]	Ki [2] [µM]	Ki [3] [µM]	IC50 [4] [µM]	inhibition [5]	SMILES
19.1	27.4	17.5	50.3		O=C(Cn1cccc(O)c1=O)NCCc1ccc(-c2ccccc2)cc1
11.9		4.7	> 10		N[C@@H](CCc1ccccc1)C(=O)NNc1ccc(C(=O)N[C@@H](Cc2c[nH]c3ccccc23)C(=O)OCc2ccccc2)cc1
> 100	4.8		8.8		CCCC[C@H](N)C(=O)Nc1ccc(C(=O)N[C@@H](Cc2c[nH]c3ccccc23)C(=O)OCc2ccccc2)cc1
20.2	0.7	18.5	10.3		O=C(Cn1cccc(O)c1=O)N[C@@H](Cc1c[nH]c2ccccc12)C(=O)OCc1ccccc1
25.6	17.4	23.4	31.9		COc1cccn(CC(=O)NCCc2ccc(-c3ccccc3)cc2)c1=S
> 10	4.3		7.9		CCCC[C@H](N)C(=O)NNc1cccc(C(=O)N[C@@H](Cc2c[nH]c3ccccc23)C(=O)OCc2ccccc2)c1
